Screens as filed in PubChem BioAssay.
MEKK2 WT-MEK5 – modulators of MEK5 binding to wildtype MEKK2, primary screen, biochemical, multiplex bead flow cytometry, Alexa488-MEK5; Mitogen-activated protein kinase kinase kinase 2 (Homo sapiens), Q9Y2U5; Alexa488-MEK5 binding to MEKK2 WT; actives lie on both sides; binding response (% of control), % at 10 µM; 290,000 tested, 1.1% active; in the data active means binding response below about 67% or above about 130%; inconclusive means no clear call, values can overlap the other calls; inactive means in between
MEKK2mut PB1 HTS – MEK5 binding signal on mutant MEKK2 PB1, primary screen, biochemical, multiplex bead flow cytometry, Alexa488-MEK5; Alexa488-MEK5 binding to MEKK2 mutant; percent response, % at 10 µM; 290,000 tested, 0.35% active; AID 1530, 2009; in the data active means percent response above about 24%, passing the limit was not always enough
Apaf-1 inh – inhibitors of human Apaf-1 apoptosome, primary screen, biochemical, DEVD-Rh110 fluorescence, uHTS | Apoptotic protease-activating factor 1 (Homo sapiens), O14727 | reconstituted apoptosome caspase-3 activity | inhibition, % at 20 µM | 330,000 tested, 0.71% active | AID 489030, 2010; active means inhibition of at least 40% at 20 µM
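Material: reconstituted apoptosome with Apaf-1, cytochrome c, caspase-9, procaspase-3, dATP. Technique: Rh110 fluorescence intensity. Buffer or medium: pH 7.5 Hepes buffer with CHAPS, BSA, DTT. Times: 30 min plus 50 min, RT.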
MEKK3 PB1 HTS – modulators of MEKK3-MEK5 PB1 binding, primary screen, biochemical, wildtype MEKK3, multiplex bead flow cytometry, Alexa488-MEK5 | Mitogen-activated protein kinase kinase kinase 3 (Homo sapiens), Q99759 | bead-based flow cytometry, Alexa488-MEK5 binding to MEKK3; actives lie on both sides; 0 = blocked by unlabeled MEK5, 100 = vehicle | binding response (% of control), % at 10 µM | 290,000 tested, 1.4% active | AID 1529, 2009;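 active means binding response more than 3 SD above or below the average of its plate-row segment, actives on both sides; inconclusive means wells at one plate position flagged as instrument error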;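 further: Alexa488 bead fluorescence after subtracting the streptavidin-only scavenger bead signal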
Pemphigus Ab inh – inhibitors of pemphigus antibody binding to DSG3, primary screen, biochemical, bead-based, flow cytometry, scFv-GFP; Desmoglein-3 (Homo sapiens), P32926; DSG3-coupled beads, scFv-anti-DSG3-GFP binding; hits give low values; binding (percent of control), % at 10 µM; 310,000 tested, 0.48% active; AID 588358, 2011;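 active means binding more than 3 SD below its plate's average and above zero; inconclusive means below that plate limit but binding exactly zero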;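 further: hits lower antibody fragment binding to DSG3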
Target sequence (P32926 whole entry, looked up, the tested form may be a part): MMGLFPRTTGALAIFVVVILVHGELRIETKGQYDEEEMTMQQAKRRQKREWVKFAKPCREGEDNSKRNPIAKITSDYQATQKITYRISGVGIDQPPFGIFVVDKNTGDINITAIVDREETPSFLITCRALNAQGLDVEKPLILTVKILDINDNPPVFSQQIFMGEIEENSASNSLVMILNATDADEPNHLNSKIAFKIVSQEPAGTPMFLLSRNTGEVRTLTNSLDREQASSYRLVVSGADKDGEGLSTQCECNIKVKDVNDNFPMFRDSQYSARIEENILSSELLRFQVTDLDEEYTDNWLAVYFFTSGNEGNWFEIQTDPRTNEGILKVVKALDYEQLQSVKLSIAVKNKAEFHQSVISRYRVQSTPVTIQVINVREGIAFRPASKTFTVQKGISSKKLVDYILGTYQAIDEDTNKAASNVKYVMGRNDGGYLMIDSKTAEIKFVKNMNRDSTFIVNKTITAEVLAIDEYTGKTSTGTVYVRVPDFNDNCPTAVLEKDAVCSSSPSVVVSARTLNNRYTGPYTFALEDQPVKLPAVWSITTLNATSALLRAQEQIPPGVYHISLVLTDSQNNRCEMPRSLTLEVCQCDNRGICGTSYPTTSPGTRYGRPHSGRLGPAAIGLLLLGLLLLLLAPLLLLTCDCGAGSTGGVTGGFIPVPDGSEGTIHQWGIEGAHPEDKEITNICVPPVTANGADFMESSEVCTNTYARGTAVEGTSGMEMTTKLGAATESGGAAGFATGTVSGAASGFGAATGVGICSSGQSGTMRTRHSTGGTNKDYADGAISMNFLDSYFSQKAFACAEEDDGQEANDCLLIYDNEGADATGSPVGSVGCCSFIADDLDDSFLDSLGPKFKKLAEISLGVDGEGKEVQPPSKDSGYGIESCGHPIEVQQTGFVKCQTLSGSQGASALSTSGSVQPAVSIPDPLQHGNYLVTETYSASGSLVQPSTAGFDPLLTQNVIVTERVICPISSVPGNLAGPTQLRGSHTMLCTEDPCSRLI
UBC13 inh – UBC13 polyubiquitin chain formation inhibitors, primary screen, biochemical, TR-FRET, uHTS. Ubiquitin-conjugating enzyme E2 N (Homo sapiens), P61088. 330,000 tested, 0.47% active. inhibition, % at 20 µM; in the data active means inhibition above about 45%, passing the limit was not always enough; inconclusive means no clear call, values can overlap the other calls
MEKK2wt confirm – modulators of MEK5 binding to wildtype MEKK2, confirmation, biochemical, single concentration, multiplex bead flow cytometry; Alexa488-MEK5 binding to MEKK2 WT; actives lie on both sides; 5,900 tested, 2.4% active; shares compounds with MEKK3 PB1 HTS; binding response (% of control), % at 10 µM; in the data active means binding response below about 16% or above about 210%; inactive means in between
MEKK2mut confirm – mutant MEKK2 PB1-MEK5 binding signal retest – biochemical, single concentration, multiplex bead flow cytometry, confirmation; shares compounds with MEKK3 PB1 HTS; Alexa488-MEK5 binding to MEKK2 mutant; AID 1893, 2009; percent response, % at 10 µM; 5,900 tested, 2% active; in the data active means percent response mostly above about 71%, no sharp cut-off; inactive means mostly below about 38%;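 further: higher means compound restores mutant binding toward wildtype level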
MEKK3 confirm – MEKK3 wild-type PB1 binding to MEK5, inhibitors, confirmation, biochemical, bead multiplex flow cytometry, single concentration, wildtype; shares compounds with MEKK3 PB1 HTS; 5,900 tested, 1.8% active; binding response (% of control), % at 10 µM; Alexa488-MEK5 binding to MEKK3; hits give low values;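 active means binding response below 72% of control, or above a set upper limit, though filed actives all read lower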
Numbers stand for hits; 0 = inactive; ? = inconclusive; - = no result given; [ ] = another dose, or the depositor's remark. Most compounds without a hit are left out; they make up all but 3.2% or so of the library.

SMILES	MEKK2 WT-MEK5	MEKK2mut PB1 HTS	Apaf-1 inh	MEKK3 PB1 HTS	Pemphigus Ab inh	UBC13 inh	MEKK2wt confirm	MEKK2mut confirm	MEKK3 confirm
CC(=O)Nc1c(Cl)c2c(c(Cl)c1Br)-c1ccc(Cl)cc1C2	-	-	-	-	0	-	-	-	-
O=C(CN1C(=O)c2ccccc2C1=O)NCCc1c[nH]c2ccc(Cl)cc12	0	0	0	0	0	0	-	-	-
Cc1ccc(-n2nnnc2-c2cccc(C)c2)cc1	0	0	0	0	0	0	-	-	-
CN(Cc1ccccc1)CC(O)COc1ccc(CNCCc2cccnc2)cc1 (stereo not drawn)	187	63	0	0	0	0	0	0	0
CC1(C)CC(=O)C(C(O)c2ccc([N+](=O)[O-])cc2)C(C)(C)N1 (stereo not drawn)	0	0	0	0	0	0	-	-	-
Cc1cc(C)cc(NS(=O)(=O)c2cccs2)c1	0	0	0	0	0	0	-	-	-
Cc1ccc(/C=N/NC(=S)NC2CCS(=O)(=O)C2)cc1 (stereo not drawn)	-	-	0	-	0	0	-	-	-
COc1ccc(NC(=O)c2cnn(-c3ccccc3)c2C)cc1OC	0	0	0	0	0	0	-	-	-
O=C1c2ccc(Oc3ccc4c(c3)C(=O)N(CCCO)C4=O)cc2C(=O)N1CCCO	0	0	0	0	-	0	-	-	-
CCOc1ccc(CCNC(=O)c2cc3c(s2)CS(=O)(=O)C3)cc1OCC	0	0	0	0	0	0	-	-	-
Nc1cc2nc[nH]c2cc1N	41[inhibitor]	0	0	31[inhibitor]	0	0	0	0	69
CN1CCC2CC1c1cc(-c3ccc(C(F)(F)F)cc3)ccc12 (stereo not drawn)	-	-	-	-	0	-	-	-	-
Cc1ccc(C2=NN(S(C)(=O)=O)C(c3ccc4nccnc4c3)C2)cc1 (stereo not drawn)	3.0[inhibitor]	0	0	0	0	0	0	0	0
CC[n+]1c(/C=C/Nc2ccccc2)sc2ccccc21	0	0	0	0	0	0	-	-	-
Cn1c(/C=N/Nc2nc3ccccc3[nH]2)nc2ccccc21	0	0	0	0	0	0	-	-	-
CCOc1cc(CNC2CCCC2)cc(Cl)c1OCc1ccccc1	141	0	0	0	0	0	0	0	0
Cc1cccc(NC(=S)NC(=O)c2oc3ccccc3c2C)n1	0	0	0	0	0	0	-	-	-
C#CCOCC1CN(C)C(=O)O1 (stereo not drawn)	-	-	-	-	0	-	-	-	-
O=C(CCc1ccccc1)OCCOC(=O)CCc1ccccc1	0	0	0	0	0	0	-	-	-
c1ccc2c(c1)CCN(c1nc(CN3CCOCC3)nc3sc4c(c13)CCCC4)C2	0	0	0	135	0	0	0	0	0
O=C(NNC(=S)Nc1cccc2ccccc12)c1cccc(Br)c1	0	0	0	80[inhibitor]	0	0	0	0	0
CCOc1ccc(CCNC(=O)C2CCC(=O)N2CCc2ccccc2)cc1OCC (stereo not drawn)	-1.0[inhibitor]	0	0	2.0[inhibitor]	0	0	0	0	0
O=C(NCC(F)(F)F)Nc1cccnc1	0	0	0	127.0	0	0	0	0	0
Cc1cc(-c2nn(-c3ccccc3F)cc2CNCCc2cnc[nH]2)c(C)s1	148	0	0	0	0	0	0	0	0
CCN(CC)CCNC(C(=O)Nc1cc(C(F)(F)F)ccc1Cl)c1ccccc1 (stereo not drawn)	0	0	0	143	0	0	0	0	0
SMILES	MEKK2 WT-MEK5	MEKK2mut PB1 HTS	Apaf-1 inh	MEKK3 PB1 HTS	Pemphigus Ab inh	UBC13 inh	MEKK2wt confirm	MEKK2mut confirm	MEKK3 confirm
COc1ccc(OCC(=O)Nc2cc(OC)ccc2N2CCCCC2)cc1	0	0	0	0	0	0	-	-	-
CCOc1ncccc1C(=O)N=C1SCCN1C(=O)c1cccnc1OCC	0	0	0	158	0	0	0	0	0
COCCn1c(N)c(N(Cc2ccccc2)C(=O)COc2ccccc2F)c(=O)[nH]c1=O	-	-	0	-	0	0	-	-	-
CCN(c1ccccc1)S(=O)(=O)c1cccc(C(=O)N(C)CC(=O)Nc2ccc(F)c(F)c2F)c1	-	-	-	-	0	-	-	-	-
Cc1cc(N2CCN(Cc3nc(-c4ccc(Cl)cc4)oc3C)CC2)cc(C)n1	0	0	0	0	0	0	-	-	-
CCN(CC)c1ccc(NC(=O)CN2CCN(CC(=O)Nc3ccccc3OC)CC2)cc1	0	0	0	0	0	0	-	-	-
O=C(O)C1CC(=O)N(c2ccc(OCc3ccccc3)cc2)C1 (stereo not drawn)	0	0	0	72[inhibitor]	0	0	0	0	0
CCS(=O)(=O)Nc1cccc(C2=NN(S(=O)(=O)CC)C(c3ccccc3)C2)c1 (stereo not drawn)	142	355	0	0	0	0	0	0	0
CSc1nc(S(C)(=O)=O)nc2[nH]c(=O)[nH]c12	-	-	-	-	0	-	-	-	-
CC(C)c1ccc(NC(=O)c2snc3ccc(Cl)cc23)cc1	0	0	0	130	0	0	0	0	0
Cc1cc2cc(CNC(=O)NC3CCCCC3)ccc2[nH]1	-	51	0	62[inhibitor]	74	0	0	0	65
COc1ccc2[nH]c(=O)c(CNC3CCCCC3)cc2c1	0	0	0	78[inhibitor]	0	0	0	0	0
C#CCOCCOCCOCCNc1nc(N2CCN(C(=O)[C@H](CCC(=O)O)n3cc(C(N)Cc4ccc(O)cc4)nn3)CC2)nc(N2CCN(C(=O)[C@H](Cc3cc4ccccc4[nH]3)n3cc(C(N)[C@H](C)CC)nn3)CC2)n1 (stereo partly drawn)	153	0	0	0	0	0	0	0	0
C=CCn1c(=O)/c(=C2/Sc3ccccc3N2CC)s/c1=C1/C(=O)NN=C1C	57[inhibitor]	0	0	0	-	0	0	0	0
CC(C)=CCN1CCN(Cc2nc(C(C)C)cs2)CC1CCO (stereo not drawn)	0	0	0	0	0	0	-	-	-
CC1(C)CC(O)C(C(O)c2cccc([N+](=O)[O-])c2)C(C)(C)N1 (stereo not drawn)	0	0	0	148	0	0	0	0	0
